Values after ≈ are worked out from the molar mass of the structure shown. Active and inactive are the calls of the source. The calls are words filed in the database; no cut-off is given here.
What was measured:
Pseudomonas aeruginosa [1] = experiment: Antimicrobial activity in 0.01 ug/ml pretreated Pseudomonas aeruginosa PAO1 H103 at 2 times MIC after overnight incubation by adaptive resistance assay; assay type: functional, organism-based
In short: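 Modified time-kill with PAO1 H103 grown to mid-log (OD600 0.5–0.6) in LB at 37°C with or without ciprofloxacin 0.01 or 0.03 µg/ml. Cells were pelleted, washed in prewarmed PBS pH 7.4, resuspended in prewarmed LB with ciprofloxacin 0.2 µg/ml (2× MIC) and shaken at 37°C. Samples taken every 15–20 min for 2 h and plated on LB agar for overnight CFU counts at 37°C. Four independent experiments.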

Pseudomonas aeruginosa [2] = experiment: Antibacterial activity against wild type Pseudomonas aeruginosa PAO1 H103 after 24 hrs by broth microdilution technique; assay type: functional
In short: (§1)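 Broth microdilution MIC with P. aeruginosa PAO1 H103 (wild type), Tn5-lux insertion mutants or complemented strain. Overnight LB cultures grown at 37°C with agitation, diluted 1:1,000 in LB. Antimicrobials made fresh daily. Growth scored after 24 h at 37°C. Four independent repeats; mode reported.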

Pseudomonas aeruginosa [3] = experiment: Antibacterial activity against 24_A2 allele containing Pseudomonas aeruginosa PAO1 H1106 mutant strain with lon::lux mutation assessed as fold decrease in MIC after 24 hrs by broth microdilution technique relative to wild type; assay type: functional; in short: as §1
Pseudomonas aeruginosa [4] = experiment: Antibacterial activity against 6_G1 allele containing Pseudomonas aeruginosa PAO1 H1121 mutant strain with PA4961::lux mutation after 24 hrs by broth microdilution technique; assay type: functional; in short: as §1
Pseudomonas aeruginosa [5] = experiment: Antibacterial activity against 16_G12 allele containing Pseudomonas aeruginosa PAO1 H1125 mutant strain with recG::lux mutation after 24 hrs by broth microdilution technique; assay type: functional; in short: as §1
Pseudomonas aeruginosa [6] = experiment: Antibacterial activity against 70_H3 allele containing Pseudomonas aeruginosa PAO1 H1129 mutant strain with rnt::lux mutation after 24 hrs by broth microdilution technique; assay type: functional; in short: as §1
Pseudomonas aeruginosa [7] = experiment: Antibacterial activity against 69_C12 allele containing Pseudomonas aeruginosa PAO1 H1109 mutant strain with recA::lux mutation after 24 hrs by broth microdilution technique; assay type: functional; in short: as §1
Pseudomonas aeruginosa [8] = experiment: Effect on morphological change in Pseudomonas aeruginosa PAO1 H1105 assessed as elongation in cell length at 0.03 ug/ml by Grams staining-based light microscopy; assay type: functional, organism-based
Pseudomonas aeruginosa [9] = experiment: Effect on morphological change in Pseudomonas aeruginosa PAO1 H1105/lon+ assessed as restoration of cell division at 0.03 ug/ml by Grams staining-based light microscopy
Pseudomonas aeruginosa [10] = experiment: Antibacterial activity against 75_F11 allele containing Pseudomonas aeruginosa PAO1 H1136 mutant strain with PA5455::lux mutation after 24 hrs by broth microdilution technique; assay type: functional; in short: as §1
Pseudomonas aeruginosa [11] = experiment: Antibacterial activity against 74_D9 allele containing Pseudomonas aeruginosa PAO1 H1105 mutant strain with lon::lux mutation after 24 hrs by broth microdilution technique; assay type: functional; in short: as §1
Pseudomonas aeruginosa [12] = experiment: Effect on morphological change in Pseudomonas aeruginosa PAO1 H1105/lon+ assessed as elongation in cell length at 0.03 ug/ml by Grams staining-based light microscopy
Pseudomonas aeruginosa [13] = experiment: Antibacterial activity against 24_A2 allele containing Pseudomonas aeruginosa PAO1 H1106 mutant strain with lon::lux mutation after 24 hrs by broth microdilution technique; assay type: functional; in short: as §1
Pseudomonas aeruginosa [14] = experiment: Antibacterial activity against 31_C9 allele containing Pseudomonas aeruginosa PAO1 H1104 mutant strain with lon::lux mutation after 24 hrs by broth microdilution technique; assay type: functional; in short: as §1
Pseudomonas aeruginosa [15] = experiment: Drug resistance in Pseudomonas aeruginosa PAO1 H1105 assessed as survivality at 0.0075 ug/ml after overnight incubation by adaptive resistance assay; assay type: functional, organism-based
Pseudomonas aeruginosa [16] = experiment: Antibacterial activity against 31_C9 allele containing Pseudomonas aeruginosa PAO1 H1104 mutant strain with lon::lux mutation assessed as fold decrease in MIC after 24 hrs by broth microdilution technique relative to wild type; assay type: functional; in short: as §1
Pseudomonas aeruginosa [17] = experiment: Antibacterial activity against 53_F11 allele containing Pseudomonas aeruginosa PAO1 H1124 mutant strain with PA5279::lux mutation after 24 hrs by broth microdilution technique; assay type: functional; in short: as §1
Pseudomonas aeruginosa [18] = experiment: Antibacterial activity against 63_H5 allele containing Pseudomonas aeruginosa PAO1 H1133 mutant strain with nfxB::lux mutation after 24 hrs by broth microdilution technique; assay type: functional; in short: as §1
Pseudomonas aeruginosa [19] = experiment: Antibacterial activity against 74_D9 allele containing Pseudomonas aeruginosa PAO1 H1105 mutant strain with lon::lux mutation assessed as fold decrease in MIC after 24 hrs by broth microdilution technique relative to wild type; assay type: functional; in short: as §1
Pseudomonas aeruginosa [20] = experiment: Antibacterial activity against Pseudomonas aeruginosa PAO1 H1105/lon+c mutant strain with lon::lux/lon+ mutation after 24 hrs by broth microdilution technique; assay type: functional; in short: as §1
Pseudomonas aeruginosa [21] = experiment: Increase in lon gene expression in Pseudomonas aeruginosa PAO1 H1105 mutant strain with lon::lux mutation assessed as incese in lon::lux fusion at 0.3 times MIC by luminescence assay relative to control; assay type: functional, organism-based
Pseudomonas aeruginosa [22] = experiment: Antibacterial activity against Pseudomonas aeruginosa PAO1 H1105/lon+ mutant strain with lon::lux mutation assessed as fold decrease in MIC after 24 hrs by broth microdilution technique relative to wild type; assay type: functional; in short: as §1

`O=C(O)c1cn(C2CC2)c2cc(N3CCNCC3)c(F)cc2c1=O` [CIPROFLOXACIN] was tested, and the Activity (Pseudomonas aeruginosa [1]) was “inactive”, the MIC (Pseudomonas aeruginosa [2]; PAO1 H103, 24 h) was 0.1 µg/mL (≈ 0.302 µM) and the “fold change (FC)” value (Pseudomonas aeruginosa [3]) was 4. For the same compound, the MIC (Pseudomonas aeruginosa [4]; PAO1 H1121, 24 h) was 0.05 µg/mL (≈ 0.151 µM), the MIC (Pseudomonas aeruginosa [5]; PAO1 H1125, 24 h) was 0.025 µg/mL and the MIC (Pseudomonas aeruginosa [6]; PAO1 H1129, 24 h) was 0.4 µg/mL (≈ 1.21 µM). The MIC (Pseudomonas aeruginosa [7]; PAO1 H1109, 24 h) was 0.05 µg/mL (≈ 0.151 µM), the Activity (Pseudomonas aeruginosa [8]) was “inactive” and the Activity (Pseudomonas aeruginosa [9]) was “Active”. The MIC (Pseudomonas aeruginosa [10]; PAO1 H1136, 24 h) was 0.4 µg/mL (≈ 1.21 µM), the MIC (Pseudomonas aeruginosa [11]; PAO1 H1105, 24 h) was 0.025 µg/mL (≈ 0.0754 µM) and the Activity (Pseudomonas aeruginosa [12]) was “inactive”. The MIC (Pseudomonas aeruginosa [13]; PAO1 H1106, 24 h) was 0.025 µg/mL (≈ 0.0754 µM), the MIC (Pseudomonas aeruginosa [14]; PAO1 H1104, 24 h) was 0.025 µg/mL (≈ 0.0754 µM) and the Activity (Pseudomonas aeruginosa [15]) was “inactive”. The “fold change (FC)” value (Pseudomonas aeruginosa [16]) was 4, the MIC (Pseudomonas aeruginosa [17]; PAO1 H1124, 24 h) was 0.05 µg/mL (≈ 0.151 µM) and the MIC (Pseudomonas aeruginosa [18]; PAO1 H1133, 24 h) was 0.8 µg/mL (≈ 2.41 µM). For the same compound, the “fold change (FC)” value (Pseudomonas aeruginosa [19]) was 4, the MIC (Pseudomonas aeruginosa [20]) was 0.1 µg/mL (≈ 0.302 µM) and the Activity (Pseudomonas aeruginosa [21]) was “Active”. For the same compound, the fold change (FC) (Pseudomonas aeruginosa [22]) was 1.

`CCn1cc(C(=O)O)c(=O)c2cc(F)c(N3CCNCC3)cc21` [NORFLOXACIN] gave an MIC (Pseudomonas aeruginosa [2]; PAO1 H103, 24 h) of 0.3 µg/mL (≈ 0.939 µM), a fold change (FC) (Pseudomonas aeruginosa [3]) of 2 and an MIC (Pseudomonas aeruginosa [4]; PAO1 H1121, 24 h) of 0.075 µg/mL (≈ 0.235 µM). For the same compound, the MIC (Pseudomonas aeruginosa [5]; PAO1 H1125, 24 h) was 0.15 µg/mL, the MIC (Pseudomonas aeruginosa [6]; PAO1 H1129, 24 h) was over 0.6 µg/mL and the MIC (Pseudomonas aeruginosa [7]; PAO1 H1109, 24 h) was 0.075 µg/mL (≈ 0.235 µM). It also gave an MIC (Pseudomonas aeruginosa [10]; PAO1 H1136, 24 h) of over 0.6 µg/mL, an MIC (Pseudomonas aeruginosa [11]; PAO1 H1105, 24 h) of 0.075 µg/mL (≈ 0.235 µM) and an MIC (Pseudomonas aeruginosa [13]; PAO1 H1106, 24 h) of 0.15 µg/mL (≈ 0.47 µM). For the same compound, the MIC (Pseudomonas aeruginosa [14]; PAO1 H1104, 24 h) was 0.15 µg/mL (≈ 0.47 µM), the fold change (FC) (Pseudomonas aeruginosa [16]) was 2 and the MIC (Pseudomonas aeruginosa [17]; PAO1 H1124, 24 h) was 0.15 µg/mL (≈ 0.47 µM). For the same compound, the MIC (Pseudomonas aeruginosa [18]; PAO1 H1133, 24 h) was over 0.6 µg/mL, the “fold change (FC)” value (Pseudomonas aeruginosa [19]) was 4 and the MIC (Pseudomonas aeruginosa [20]) was 0.3 µg/mL (≈ 0.939 µM). For the same compound, the fold change (FC) (Pseudomonas aeruginosa [22]) was 1.

`CCn1cc(C(=O)O)c(=O)c2ccc(C)nc21` [NALIDIXIC ACID] showed an MIC (Pseudomonas aeruginosa [2]; PAO1 H103, 24 h) of 256 µg/mL (≈ 1100 µM), a fold change (FC) (Pseudomonas aeruginosa [3]) of 2 and an MIC (Pseudomonas aeruginosa [4]; PAO1 H1121, 24 h) of 128 µg/mL (≈ 551 µM). The MIC (Pseudomonas aeruginosa [5]; PAO1 H1125, 24 h) was 128 µg/mL, the MIC (Pseudomonas aeruginosa [6]; PAO1 H1129, 24 h) was 512 µg/mL (≈ 2200 µM) and the MIC (Pseudomonas aeruginosa [7]; PAO1 H1109, 24 h) was 256 µg/mL (≈ 1100 µM). It also gave an MIC (Pseudomonas aeruginosa [10]; PAO1 H1136, 24 h) of 512 µg/mL (≈ 2200 µM), an MIC (Pseudomonas aeruginosa [11]; PAO1 H1105, 24 h) of 128 µg/mL (≈ 551 µM) and an MIC (Pseudomonas aeruginosa [13]; PAO1 H1106, 24 h) of 128 µg/mL (≈ 551 µM). For the same compound, the MIC (Pseudomonas aeruginosa [14]; PAO1 H1104, 24 h) was 128 µg/mL (≈ 551 µM), the fold change (FC) (Pseudomonas aeruginosa [16]) was 2 and the MIC (Pseudomonas aeruginosa [17]; PAO1 H1124, 24 h) was 128 µg/mL (≈ 551 µM). It also gave an MIC (Pseudomonas aeruginosa [18]; PAO1 H1133, 24 h) of 512 µg/mL (≈ 2200 µM), a fold change (FC) (Pseudomonas aeruginosa [19]) of 2 and an MIC (Pseudomonas aeruginosa [20]) of 256 µg/mL (≈ 1100 µM). The fold change (FC) (Pseudomonas aeruginosa [22]) was 1.

For GENTAMICIN, the MIC (Pseudomonas aeruginosa [2]) was 2 µg/mL, the MIC (Pseudomonas aeruginosa [4]) was 2 µg/mL and the MIC (Pseudomonas aeruginosa [5]) was 2 µM. For the same compound, the MIC (Pseudomonas aeruginosa [6]) was 2 µg/mL, the MIC (Pseudomonas aeruginosa [7]) was 2 µg/mL and the MIC (Pseudomonas aeruginosa [10]) was 2 µg/mL. The MIC (Pseudomonas aeruginosa [11]) was 2 µg/mL, the MIC (Pseudomonas aeruginosa [13]) was 2 µg/mL and the MIC (Pseudomonas aeruginosa [14]) was 2 µg/mL. For the same compound, the MIC (Pseudomonas aeruginosa [17]) was 2 µg/mL and the MIC (Pseudomonas aeruginosa [18]) was 2 µg/mL.

Compound `C[C@@H](O)[C@H]1C(=O)N2C(C(=O)O)=C(SCCNC=N)C[C@H]12` [IMIPENEM ANHYDROUS] has an MIC (Pseudomonas aeruginosa [2]; PAO1 H103, 24 h) of 1 µg/mL (≈ 3.34 µM), an MIC (Pseudomonas aeruginosa [4]; PAO1 H1121, 24 h) of 1 µg/mL (≈ 3.34 µM) and an MIC (Pseudomonas aeruginosa [5]; PAO1 H1125, 24 h) of 1 µg/mL. For the same compound, the MIC (Pseudomonas aeruginosa [6]; PAO1 H1129, 24 h) was 1 µg/mL (≈ 3.34 µM), the MIC (Pseudomonas aeruginosa [7]; PAO1 H1109, 24 h) was 1 µg/mL (≈ 3.34 µM) and the MIC (Pseudomonas aeruginosa [10]; PAO1 H1136, 24 h) was 1 µg/mL (≈ 3.34 µM). It also gave an MIC (Pseudomonas aeruginosa [11]; PAO1 H1105, 24 h) of 1 µg/mL (≈ 3.34 µM), an MIC (Pseudomonas aeruginosa [13]; PAO1 H1106, 24 h) of 1 µg/mL (≈ 3.34 µM) and an MIC (Pseudomonas aeruginosa [14]; PAO1 H1104, 24 h) of 1 µg/mL (≈ 3.34 µM). It also gave an MIC (Pseudomonas aeruginosa [17]; PAO1 H1124, 24 h) of 1 µg/mL (≈ 3.34 µM), an MIC (Pseudomonas aeruginosa [18]; PAO1 H1133, 24 h) of 1 µg/mL (≈ 3.34 µM) and an MIC (Pseudomonas aeruginosa [20]) of 1 µg/mL (≈ 3.34 µM).

Reference: ChEMBL document CHEMBL1151431, “Role of lon, an ATP-dependent protease homolog, in resistance of Pseudomonas aeruginosa to ciprofloxacin” (2007)
